Screening results deposited in PubChem by several laboratories.
In the library only some 2.4% were active in any assay of this set; here they are far more common.
HePTP inhibitor: inhibitors of human HePTP phosphatase | P35236 | recombinant HePTP phosphatase activity, OD absorbance | 110,000 compounds, 0.64% hits | AID 521 | inhibition, % at 20 µM; in the data active = inhibition above about 50%;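 note: plate controls were vehicle for no effect and reference inhibitor for full effect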
Target sequence (P35236 whole entry, looked up): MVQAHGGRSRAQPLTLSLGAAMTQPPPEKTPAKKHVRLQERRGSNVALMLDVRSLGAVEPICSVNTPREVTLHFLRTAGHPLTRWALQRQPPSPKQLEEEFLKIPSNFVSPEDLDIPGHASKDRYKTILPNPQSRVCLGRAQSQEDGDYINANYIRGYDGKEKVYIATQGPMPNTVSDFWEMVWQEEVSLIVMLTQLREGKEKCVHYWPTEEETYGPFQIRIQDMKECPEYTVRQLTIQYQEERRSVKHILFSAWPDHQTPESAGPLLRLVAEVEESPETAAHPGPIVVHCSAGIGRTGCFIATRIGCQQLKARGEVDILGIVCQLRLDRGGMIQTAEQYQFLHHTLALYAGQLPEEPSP
MMP-13 inhibitor: inhibitors of human MMP13; 65,000 compounds, 0.07% hits; MMP-13 fTHP FRET cleavage, Mca fluorescence; P45452; inhibition, % at 4 µM;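 active = inhibition above the mean of compound-free control plate wells plus 3 SD, cut at about 14% in these data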;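 note: 0% = DMSO wells and 100% = wells with reference MMP-13 inhibitor after basal subtraction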
SF-1 act: activators of human nuclear receptor SF-1; Q13285; CHO-K1 Gal4-SF-1 LBD luciferase reporter; % increase over DMSO SF-1-specific signal; activation, % at 10 µM; 65,000 compounds, 1.9% hits; AID 522;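 active = activation above the mean activation of all tested compounds plus 3 SD, cut at about 50% in these data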
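Compound – one dose, 10 µM compound, 1% DMSO · Test system – transient Gal4-SF-1 LBD reporter, CHO-K1 · Input – 4,000 cells in each well · Read-out basis – percent activation relative to DMSO median and mock-transfected background · Replicates – single measurement per compound · Technique – steady-glow luciferase luminescence, read after 15 min reagent incubation · Timing – 20 h compound treatment, 37 °C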
Ec RNAP inh: blocks E. coli RNA polymerase transcription. fluorescence transcription assay. AID 559. 62,000 compounds, 0.2% hits. inhibition, %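 (tested at 10 µM)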; in the data active = inhibition above about 20%;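 note: 0% = enzyme without compound and 100% = no enzyme blank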
RORa activator: activates the human nuclear receptor RORA | P35398 | CHO-K1 Gal4-RORA LBD luciferase reporter, luminescence; percent increase over mock-subtracted basal signal | activation, % at 10 µM | 65,000 compounds, 1.5% hits;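 active = activation above the mean of all tested compounds plus 3 SD, cut at about 49% in these data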;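 note: 0% = DMSO-treated RORA cells and 100% = added signal equal to DMSO minus mock-transfected cells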
AP ELISA ortho: alternative pathway complement inhibition, orthogonal assay | Human serum alternative complement pathway, LPS-coated ELISA, C3 deposition; tested in compound mixtures | inhibition, % at 5 µM | 62,000 compounds, 0.08% hits;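 active = inhibition above 30% in each of the two pooled mixtures holding the compound, so the lower value exceeds 30%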;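 note: 0% = serum in Mg-EGTA without compound and 100% = EDTA serum blank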
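Assay system: Human serum alternative complement pathway, C3 deposition on LPS-coated wells | Incubation: 1 h serum-compound exposure at 37 °C | Doses: 5 µM per compound in ten-compound mixtures | Read-out: Percent inhibition | Technique: ELISA with HRP anti-human C3 antibody, TMB substrate, absorbance 450 nm | Replication: Two pool placements per compound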
An asterisk follows results filed as active; . = not tested or not shown.

SMILES	HePTP inhibitor	MMP-13 inhibitor	SF-1 act	Ec RNAP inh	RORa activator	AP ELISA ortho
CN(C)c1ccc(NC(=O)C2CC(=O)N(c3ccc(F)cc3)C2)cc1 (configuration not stated)	3	.	.	.	.	.
O=C(COc1ccc(F)cc1)Nc1nccs1	2	-3	42	9	102*	18
COc1cc2c(cc1NC(=O)C1CCCO1)oc1ccccc12 (configuration not stated)	-3	1	78*	6	58*	0
Cn1c(C(=O)NCCc2c[nH]c3ccccc23)cc2sccc21	1	3	79*	3	74*	17
CC(C)(C)C(=O)/C=C(\N)c1ccncc1	1	-3	2	9	-5	40*
Nc1ccc(-c2nc3ccc(-c4ccc5nc(-c6ccc(N)cc6)[nH]c5c4)cc3[nH]2)cc1	-4	.	.	.	.	.
CCOC(=O)c1[nH]c(C)c(C(C)=O)c1C	-8	.	.	.	.	.
O=C(CCn1nnc(-c2cccs2)n1)NCc1ccccc1Cl	9	1	-11	4	1	3
Cc1csc(SCCN2C(=O)c3ccccc3C2=O)n1	-4	-406	65*	.	73*	-9
CCOC(=O)c1conc1-c1ccc(Br)cc1	-3	.	.	.	.	.
COc1ccc(OC)c2sc(NC(=O)c3ccc(Br)s3)nc12	-1	5	53*	9	-6	-1
COc1ccc(/C=N/NS(=O)(=O)c2ccc(C)cc2)cc1OCc1ccccc1	-10	.	.	.	.	.
COCCCN(C(C)=O)c1nc(-c2ccccc2)cs1	4	0	79*	8	35	5
CC(C)=C(C#N)c1nc2ccccc2s1	2	2	-3	9	11	-12
CCOc1ccc(-c2c(C#N)c(N)nc3sc(C#N)c(N)c23)cc1	4	.	.	.	.	.
O=C(Nc1nc2ccc3ccccc3c2s1)c1ccc(Cl)s1	104*	.	.	.	.	.
O=C(NCCCNc1ccc([N+](=O)[O-])cc1)C(c1ccccc1)c1ccccc1	-2	.	.	.	.	.
CCc1ccc(C(=O)NC2CCCCC2)s1	4	3	59*	6	55*	21
O=C(Nc1ccc(-c2nc3ccccc3[nH]2)cc1)c1ccco1	7	-3	78*	1	34	1
COc1ccc(CNC(=O)c2noc3c2CCCC3)cc1	-4	-3	42	-7	55*	1
Cc1csc(NC(=O)Nc2cccc(Cl)c2)n1	7	1	63*	5	70*	8
C=C1c2cc(OC)ccc2NC(=O)N1c1ccccc1	-5	.	.	.	.	.
O=C1NC(=O)N(c2ccc(Br)cc2)C(=O)/C1=C/c1ccco1	104*	.	.	.	.	.
Cc1ccc(N(CC(=O)NCc2cccnc2)S(=O)(=O)c2ccc(F)cc2)cc1	4	.	.	.	.	.
O=C(NCCCn1ccnc1)c1cc(-c2cccs2)on1	-6	-1	67*	6	92*	11
SMILES	HePTP inhibitor	MMP-13 inhibitor	SF-1 act	Ec RNAP inh	RORa activator	AP ELISA ortho
COc1cc(C)c(/C=C2\C(=O)NC(=O)N(Cc3ccccc3)C2=O)cc1C	-2	.	.	.	.	.
O=[N+]([O-])c1cc(C(F)(F)F)ccc1N1CCN(C/C=C/c2ccccc2)CC1	10	.	.	.	.	.
CCOC(=O)c1sc(NC(=O)c2cc(Cl)ccc2[N+](=O)[O-])c(C(=O)OCC)c1C	4	.	.	.	.	.
CCOC(=O)N1CCN(C(=O)c2ccc3c(c2)sc2nc(-c4ccccc4)cn23)CC1	8	-6	110*	3	62*	4
O=C(NCCCN1CCOCC1)c1cc(-c2cccs2)on1	-9	1	32	6	42	-9
CCCCCCOc1ccc(C(CC(=O)O)C(N)=O)cc1 (configuration not stated)	9	26*	-14	-5	-5	-1
O=C(Oc1ccc(-c2ccccc2)cc1)N1CCOCC1	8	-2	43	-4	61*	11
Cc1cccc(/C=C2\C(=O)NC(=O)N(c3ccc(Br)c(C)c3)C2=O)c1	3	.	.	.	.	.
c1ccc(Cc2nnc3sc(-c4ccc5c(c4)OCCO5)nn23)cc1	6	-7	55*	5	38	17
CCCOC(=O)c1ccc(NC(=O)CC(C)C)cc1	-14	.	.	.	.	.
CC1=CC(C)(C)N(CC(=O)c2ccc([N+](=O)[O-])cc2)c2c(C)cccc21	-9	.	.	.	.	.
O=C(CSc1nc2ccccc2[nH]1)c1ccc2c(c1)OCO2	0	6	40	8	51*	6
CCNC(=O)NC(=O)COC(=O)c1ccccc1SCC(=O)NC(=O)NCC	6	-149	69*	-6	31	4
O=C(NCc1ccc(Cl)cc1)c1noc2c1CCCC2	4	7	-3	6	-2	9
CC(=O)Nc1ccc(OC(=O)c2c(F)cccc2F)cc1	90*	.	.	.	.	.
COC(=O)C1=CN(Cc2ccc(OC)cc2)C=C(C(=O)OC)C1c1ccc2c(c1)OCO2	-10	.	.	.	.	.
Cc1ccc(C(=O)Nc2ccc3c(c2)ncn3C)cc1	6	4	38	5	52*	3
Cc1cccc(C)c1OCC(=O)Nc1cccc(-c2nnc(-c3ccccc3)o2)c1	-10	2	37	-4	16	-2
CCN(CC)CCCN(C(=O)c1cccs1)c1nc(-c2ccc(OC)cc2)cs1	8	-4	-1	11	26	6
Cc1ccc(-c2cc(C(=O)O)c3cc(Br)ccc3n2)o1	104*	.	.	.	.	.
COc1ccc(Br)cc1/C=N\N1CCN(c2ccc(C)cc2)CC1	2	.	.	.	.	.
O=C(CCc1ccc(S(=O)(=O)N2CCOCC2)cc1)OCc1nc2ccccc2s1	5	-1	59*	14	10	4
COc1ccc(C(=O)Nc2ccc(Cl)c(Cl)c2)c(OC)n1	8	5	28	11	52*	-2
Cc1ccnc(NC(=O)c2c(O)c3ccccc3n(C)c2=O)c1	11	-8	76*	7	74*	-4
Cc1cc(C(=O)COC(=O)CCC(=O)c2ccc3c(c2)OCCO3)c(C)n1Cc1ccco1	-2	4	2	5	3	4
SMILES	HePTP inhibitor	MMP-13 inhibitor	SF-1 act	Ec RNAP inh	RORa activator	AP ELISA ortho
O=C(C1CC(c2ccc(F)cc2)=NO1)N1CCCCC1 (configuration not stated)	5	-6	55*	7	18	13
CCOC(=O)c1c(C)nc2c3ccccc3ccn12	3	-2	76*	1	26	4
CCN(CC)c1ccc(C(=O)N2CCCCC2)cc1	4	.	.	.	.	.
O=C(c1ccccc1)c1c[nH]c2cc3c(cc2c1=O)OCCO3	10	4	50*	10	40	13
CCOC(=O)CSc1nc2ccccc2c(=O)n1NC(=O)c1ccccc1	2	0	56*	11	2	-3
O=C(Nc1nc(-c2ccc(Cl)cc2)cs1)C1CC1	-2	.	.	.	.	.
CN(C)c1ccc(/C=N/Nc2nnc(-c3ccccc3)c(-c3ccccc3)n2)cc1	-8	.	.	.	.	.
O=C(Nc1cccc(-c2cn3ccccc3n2)c1)c1cnccn1	1	4	52*	1	46	9
O=C1N=C(N2CCN(C3=NC(=O)/C(=C/c4ccccc4O)S3)CC2)S/C1=C\c1ccccc1O	0	.	.	.	.	.
Cc1onc(-c2ccccc2)c1C(=O)Nc1ccc([N+](=O)[O-])cc1Cl	0	.	.	.	.	.
